# Sampled rows, rich in hits. Any-hit rate of the full collection: about 4.9%.
# STAT1 activator = STAT1 signaling activators, primary screen, cell-based, HTS, luciferase reporter; NIH 3T3 STAT1-luciferase reporter, IFN-gamma, luminescence; 100% = IFN-gamma alone, no compound; activation (% of control), % at 5.5 µM; 200,000 compounds, 2.6% hits;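 active means activation above the screen-wide mean activation plus 3 SD, cut at about 130% in these data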;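 further: raw ratio to IFN-gamma control signal so 100% means no change and 0% no light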
# STAT3 act = IL-6 driven STAT3 reporter potentiators, primary screen, U3A cells, luciferase, luminescence, MLSCN library. AID 871, 2007. activation (% of control), % at 5.6 µM. IL-6 STAT3-luciferase reporter; 100% = signal with IL-6 EC80 alone. 190,000 compounds, 0.91% hits;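 active means activation above the screen-wide mean of compound activation plus 3 SD, cut at about 130% in these data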;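 further: 0% = background luminescence of wells with medium and substrate only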
#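 Material: human STAT1-deficient U3A cells with stable STAT3-luciferase reporter / Probe or stimulus: IL-6 stimulus at 33 ng/mL final / Schedule: 1 h compound pre-exposure, 6 h IL-6 stimulation, 37 °C / Technique: luminescence / Read-out basis: percent of IL-6-only median luminescence / Control set: IL-6-only high control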
# STAT1 inh = STAT1 signaling inhibitors, primary screen, cell-based, HTS, luciferase reporter; NIH 3T3 STAT1-luciferase reporter, IFN-gamma, luminescence; 200,000 compounds, 0.35% hits; AID 920, 2007; inhibition, % at 5.5 µM;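 active means inhibition above a set limit, the mean inhibition across all tested compounds plus 3 SD, cut at about 34% in these data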;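 further: 0% = IFN-gamma with DMSO and 100% = IFN-gamma with 300 µM nifuroxazide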
# APP 5'UTR act = activators of APP 5'UTR luciferase reporter, primary screen, SH-SY5Y cells. 190,000 compounds, 1% hits. SH-SY5Y APP 5'UTR luciferase reporter, luminescence; zero percent = DMSO vehicle wells. AID 1276, 2008. activation, % at 2 µM;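 active means activation above a set limit, based on mean plus 3 SD of controls, cut at about 140% in these data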
# STAT3 blocker = IL-6 driven STAT3 reporter inhibitors, primary screen, U3A cells, luciferase, luminescence, MLSCN library; IL-6 STAT3-luciferase reporter; host cell line lacks STAT1; inhibition, % at 5.5 µM; 190,000 compounds, 0.89% hits;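 active means inhibition above the mean inhibition across all screened compounds plus 3 SD, cut at about 44% in these data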;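 further: 0% = DMSO only wells and 100% = 100 µM nifuroxazide control wells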
# NF-kB neuron act = activators of NF-kB expression in neurons, primary screen, cell-based, HTS. human neuronal cells, NF-kB reporter expression; stronger effect = higher value. fold change at 12.5 µM. 190,000 compounds, 1.6% hits; in the data active means fold change above about 3.3
# * = called active by the depositor; x = no result given.
SMILES,STAT1 activator,STAT3 act,STAT1 inh,APP 5'UTR act,STAT3 blocker,NF-kB neuron act
COC(=O)c1cc(NC(=O)C2CCCN(S(=O)(=O)c3c(C)n[nH]c3C)C2)cc(C(=O)OC)c1 (stereo not given),94,101,5,10,8,1.4
CC(C)Cn1c(N)c(C(=O)COC(=O)c2ccc(Cl)cc2)c(=O)n(C)c1=O,85,75,16,-13,31,0.75
CCc1nnc(NC(=O)c2sc3nc4c(cc3c2N)CCCCCC4)s1,128,105,-32,12,-4,2
S=C(Nc1ccc2nc(-c3ccccn3)c(-c3ccccn3)nc2c1)N1CCCCC1,97,101,2,-6,1,0.95
CCOC(=O)C(C)Sc1nc2c([nH]c3ccccc32)c(=O)n1C (stereo not given),93,120,7,1,-21,1.2
NNc1nc2ccc(F)cc2s1,150*,124,-56,104,-25,2.1
COc1ccccc1/C=C/C(=O)Nc1ccc(N2CCOCC2)cc1,99,89,0,3,18,0.97
Cc1ccc(O)c(-c2cc(-c3ccccc3C)[nH]n2)c1,106,113,-9,55,-12,2.8
O=[N+]([O-])c1ccc2oc(-c3ccccc3)nc2c1,145*,92,-48,112,17,4.2*
COc1ccc(-c2nc3c(Br)c(N)c(Br)cc3o2)cc1,135*,178*,-39,113,-88,1.7
Cc1ccc(C(=O)COC(=O)c2ccc(Br)o2)cc1C,113,91,-14,7,14,1.5
Cn1c(CNc2ccccc2)nc2ccccc21,132*,111,-36,79,-12,2.9
Cc1ccc(CNC(=O)c2ccc3c(c2)NC(=O)C(N2CCOCC2)S3)cc1 (stereo not given),91,133*,11,6,-33,0.86
COc1cc(/C=N/NC(=O)c2cc(-c3cccn3C)n[nH]2)cc(OC)c1OC,99,134*,1,-11,-32,0.53
CCc1ccccc1NC(=O)CCCSc1nc2ccccc2s1,108,108,-9,10,-14,1
CC(=O)Nc1c(O)nc(SCc2ccccc2C#N)[nH]c1=O,101,106,-1,-1,-10,1.2
O=C(COc1ccc(-c2ccccc2)cc1)N1CCN(C(=O)c2cccs2)CC1,95,103,4,-11,-2,0.96
O=C(NC(=S)Nc1ccc2c(c1)OCCO2)c1ccccc1,128,73,-32,179*,38,4.7*
COc1ccc(-c2[nH]ncc2CN(CCO)Cc2cccs2)c(F)c1,97,95,1,-2,10,0.87
O=C(CSc1nccn1-c1ncc(C(F)(F)F)cc1Cl)c1ccc(Br)cc1,130*,162*,-37,31,-55,0.61
Cc1ccc2nc(NC3=NC(CC(=O)O)C(=O)N3)nc(C)c2c1 (stereo not given),103,96,-6,1,9,1.1
O=C(Oc1ccc(-c2nccc(-c3ccccn3)n2)cc1)c1cccc(C(F)(F)F)c1,79,89,23,33,16,3.4*
O=C(/C=C/c1ccnc2ccccc12)c1cccs1,103,78,-4,183*,33,1
Cc1cc(C)n(-c2ccc(Cl)c(C(=O)O)c2)n1,95,101,5,3,5,0.98
CCc1ccc(CN(C(=O)c2cc3ccccc3oc2=O)C2CCS(=O)(=O)C2)cc1 (stereo not given),129*,118,-32,105,-18,4.1*
SMILES,STAT1 activator,STAT3 act,STAT1 inh,APP 5'UTR act,STAT3 blocker,NF-kB neuron act
O=C(Cc1c(O)c2ccccc2[nH]c1=O)NC1CCCCCC1,88,98,11,21,7,1.3
CN(C)c1ccc(C(=O)/C=C/c2ccc(Br)cc2)cc1,122,104,-24,17,-5,1.1
Cc1ccc2c(c1)N=C(c1ccc(Cl)cc1)CO2,148*,107,-52,72,-6,3.6*
CCOC(=O)c1sc2nc3c(cc2c1N)COC(C)(C)C3,136*,102,-39,117,2,5.9*
CS(=O)(=O)Nc1ccc(C2=NN(S(C)(=O)=O)C(c3ccc4c(c3)OCO4)C2)cc1 (stereo not given),143*,116,-49,66,-16,2.3
O=C(Nc1ccon1)c1ccc(N2CCCCC2)c([N+](=O)[O-])c1,150*,110,-58,133,-5,3.2
Cc1cccc2nc(-c3cccc(NC(=O)c4ccc(Cl)cc4)c3)cn12,106,87,-6,7,15,0.98
COC(=O)c1ccc(N2CCN(S(=O)(=O)c3ccc4ccccc4c3)CC2)c([N+](=O)[O-])c1,88,89,14,x,19,0.86
CCOc1cc(CNc2ccc3c(c2)CCC3)ccc1OC,91,84,10,20,24,0.84
Cc1cccc(C(=O)OC(C)CN2CCOCC2)c1 (stereo not given),112,104,-12,-14,4,1.5
N#CC(c1ccc(Cl)cc1)c1ccc2c(C(F)(F)F)cc(C(F)(F)F)nc2n1 (stereo not given),31,29,75*,4,87*,1.3
Cc1cccc(/C(N)=N/OC(=O)c2cccs2)c1,140*,106,-44,237*,-7,6*
Cn1cc(Br)c(C(=O)NC2C3CC4CC(C3)CC2C4)n1 (stereo not given),147*,108,-51,14,-10,1.1
CCCCSCCCNC(=O)Nc1ccc(CC)cc1,99,111,-1,8,-3,1.2
COc1ccc(C2CC(c3c(O)cc(C)oc3=O)=NCCS2)c(OC)c1 (stereo not given),136*,164*,-38,-93,-66,5.8*
O=C(O)c1ccc(N2CC3CC(C2)c2cccc(=O)n2C3)c(NC(=S)Nc2ccc(Br)cc2)c1 (stereo not given),95,83,4,12,22,3.9*
O=C(O)C1=C[C@@H](C2CCCCC2)C[C@@H](OCc2ccc(CO)cc2)O1,102,x,-1,2,x,1.6
COc1ccc2oc(C(=O)OCC(=O)NCCN3C(=O)CSC3=O)c(C)c2c1,88,97,13,9,3,1.2
Clc1ccc2nc(N3CCN(c4ccccc4)CC3)sc2c1,137*,98,-40,27,5,3.5*
O=C(COC(=O)c1cccs1)c1ccccc1,131*,105,-34,55,0,4.6*
CCc1c(C)c2ccc(OCC(=O)N(C)C)c(C)c2oc1=O,97,90,3,5,16,1.3
COc1ccc(CCNC(=O)Nc2ccc3c(c2)OCO3)cc1OC,95,95,3,11,11,1.1
O=C(O/N=C1/CCCc2occc21)c1ccc(F)cc1,114,97,-15,-19,5,1.4
O=C(Cn1nc(-c2cccc(Cl)c2)ccc1=O)Nc1ccc(C(=O)NC2CC2)cc1,99,100,0,-5,2,0.97
O=C1NC(c2ccc(Cl)cc2)=COc2ccccc21,108,98,-9,14,7,1
CCOC(=O)C1CCN(C(=O)CCc2c(C)nc3cc(-c4ccccc4)nn3c2C)CC1,106,86,-6,-23,24,0.78
c1ccn2cc(-c3ccc4c(c3)OCCO4)nc2c1,44,26,60*,117,90*,1.9
